These results are taken from ChEMBL document CHEMBL1123389, “3-Hydroxy-3-methylglutaryl-coenzyme A reductase inhibitors. 2. Structural modification of 7-(substituted aryl)-3,5-dihydroxy-6-heptenoic acids and their lactone derivatives” (J Med Chem, 1986).

Structures are written as SMILES.

The target in assay [1] is T1, 3-hydroxy-3-methylglutaryl-coenzyme A reductase (Rattus norvegicus, UniProt P51639).
T1 sequence (P51639 whole entry): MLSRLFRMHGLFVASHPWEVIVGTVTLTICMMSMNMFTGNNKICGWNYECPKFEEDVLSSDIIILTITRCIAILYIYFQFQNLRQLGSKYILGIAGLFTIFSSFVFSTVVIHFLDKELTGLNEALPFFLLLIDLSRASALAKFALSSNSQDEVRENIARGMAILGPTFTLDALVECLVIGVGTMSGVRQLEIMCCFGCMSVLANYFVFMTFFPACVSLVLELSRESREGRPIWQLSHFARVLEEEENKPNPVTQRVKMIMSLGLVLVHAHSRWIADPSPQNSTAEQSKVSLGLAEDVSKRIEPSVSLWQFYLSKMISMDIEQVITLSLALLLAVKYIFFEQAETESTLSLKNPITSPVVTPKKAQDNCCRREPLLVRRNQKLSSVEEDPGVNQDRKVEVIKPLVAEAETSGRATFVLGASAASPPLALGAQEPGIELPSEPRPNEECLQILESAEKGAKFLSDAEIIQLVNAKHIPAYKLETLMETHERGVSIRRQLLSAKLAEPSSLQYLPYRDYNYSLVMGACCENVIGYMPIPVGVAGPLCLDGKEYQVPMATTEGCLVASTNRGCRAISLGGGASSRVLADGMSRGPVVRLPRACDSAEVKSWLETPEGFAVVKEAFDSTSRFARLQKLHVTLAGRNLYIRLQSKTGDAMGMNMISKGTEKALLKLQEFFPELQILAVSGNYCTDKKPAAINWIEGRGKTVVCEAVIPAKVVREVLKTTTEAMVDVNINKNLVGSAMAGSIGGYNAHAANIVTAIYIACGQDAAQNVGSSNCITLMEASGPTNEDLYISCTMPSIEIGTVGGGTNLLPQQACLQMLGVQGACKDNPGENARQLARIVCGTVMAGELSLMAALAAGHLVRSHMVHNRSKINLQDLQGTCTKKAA
Put plainly: Inhibition of solubilized, partially purified rat liver HMG-CoA reductase. The gist of the method:
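Enzyme solubilized from fresh microsomes and purified through the second ammonium sulfate precipitation. It was diluted in 100 mM phosphate, pH 7.2, to give 50 000–60 000 dpm per 100 μL in control. Assay mix (0.8 mL): phosphate pH 7.2 100 mM, MgCl2 3 mM, NADP 3 mM, glucose 6-phosphate 10 mM, G6PDH 3 units, glutathione 50 mM, [14C]HMG-CoA 0.2 mM. Compounds were added as dihydroxy acid Na salts at multiple concentrations. Incubation ran 40 min at 37 °C, stopped with HCl, then lactonized. [14C]mevalonolactone was separated on Bio-Rex 5 and counted. IC50 came from a least-squares line of % inhibition vs concentration.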

In assay [2] the target is T2, 3-hydroxy-3-methylglutaryl-coenzyme A reductase (Rattus norvegicus) (UniProt P51639).
T2 sequence (whole entry): T1 sequence (P51639 whole entry)
Briefly: Relative potency to inhibit solubilized, partially purified rat liver HMG-CoA reductase compared with that of compactin.

In assay [1], `O=C1C[C@H](O)C[C@@H](/C=C/c2c(Cl)cc(Cl)cc2OCc2cccs2)O1` registered a half-maximal inhibitory concentration (IC50) of 600 nM. This compound also had a Relative potency in assay [2] of 3. For `O=C1C[C@H](O)C[C@@H](CCc2c(Cl)cc(Cl)cc2OCc2ccccc2)O1` (stereo in doubt; 8a(+)) [listing 1 of 2 here], the IC50 in assay [1] was 68 nM.

Compound `O=C1C[C@H](O)C[C@@H](/C=C/c2c(Cl)cc(Cl)cc2OCc2ccccn2)O1` showed a concentration for half-maximal inhibition (IC50) in assay [1] of 1200 nM. The Relative potency in assay [2] came out at 1.8. In assay [1], `O=C1C[C@H](O)C[C@@H](/C=C/c2c(Cl)cc(Cl)cc2OCc2ccccc2)O1` (racemic) yielded an IC50 of 430 nM. In addition, the Relative potency in assay [2] was 3.5.

In assay [1], `O=C1C[C@H](O)C[C@@H](/C=C/c2c(Cl)cc(Cl)cc2OCc2ccncc2)O1` gave an IC50 of 3700 nM. In assay [2], this compound had a Relative potency of 0.6. In the same order, the values of `CC(CCOc1cc(Cl)cc(Cl)c1/C=C/[C@@H]1C[C@@H](O)CC(=O)O1)CC(C)(C)C` (some centres undefined) are 38000 nM and 0.09. The like results for `O=C1C[C@H](O)C[C@@H](/C=C/c2c(Cl)cc(Cl)cc2OCc2ccc(Cl)cc2)O1` were, in that order, 2500 nM and 1.7.

In assay [1], `O=C1C[C@H](O)C[C@@H](/C=C/c2c(Cl)cc(OCc3ccccc3)cc2Cl)O1` showed an IC50 of 450 nM. Besides, the Relative potency in assay [2] was found to be 4. The like results for `O=C1C[C@H](O)C[C@@H](/C=C/c2c(Cl)cc(OCc3ccc(F)cc3)cc2Cl)O1` were, in that order, 670 nM and 2.7. `O=C1C[C@H](O)C[C@@H](/C=C/c2c(Cl)cc(Cl)cc2OCc2ccccc2F)O1` displayed a half-inhibitory concentration (IC50) in assay [1] of 510 nM. The compound further gave a Relative potency in assay [2] of 5.9.

`O=C1C[C@H](O)C[C@@H](/C=C/c2ccccc2-c2ccccc2)O1`: in assay [1], it took 3000 nM to reach half-maximal inhibition (IC50). In assay [2], this compound gave a Relative potency of 0.63. In the same order, the values of `COCCOCOc1cc(Cl)cc(Cl)c1/C=C/[C@@H]1C[C@@H](O)CC(=O)O1` are 11000 nM and 0.4. The like results for `O=C1C[C@H](O)CC(CCc2c(Cl)cc(Cl)cc2OCc2cccc(F)c2)O1` (some centres undefined) were, in that order, 210 nM and 8.

`O=C1C[C@H](O)C[C@@H](/C=C/c2ccc(-c3ccccc3)cc2)O1` registered an IC50 in assay [1] of 55000 nM.

Compound `O=C1C[C@H](O)CC(CCc2c(Cl)cc(Cl)cc2Oc2ccccc2)O1` (some centres undefined) registered an IC50 in assay [1] of 330 nM. In assay [2], the Relative potency amounted to 4.5. The like results for `O=C1C[C@H](O)CC(CCc2c(O)cc(Cl)cc2Cl)O1` (some centres undefined) were, in that order, 7900 nM and 0.2.

Compound `Cc1ccc(/C=C/[C@@H]2C[C@@H](O)CC(=O)O2)c(C)c1` came in with an IC50 in assay [1] of 29900 nM.

In assay [1], `O=C1C[C@H](O)C[C@@H](CCc2c(Cl)cc(Cl)cc2OCc2ccc(F)cc2)O1` (stereo in doubt; 66(+)) [listing 1 of 2 here] gave an IC50 of 50 nM. With `O=C1C[C@H](O)C[C@@H](CCc2c(Cl)cc(Cl)cc2OCc2ccc(F)cc2)O1` (stereo in doubt; 66) [listing 1 of 2 here], the Relative potency in assay [2] amounted to 38. Consider `O=C1C[C@H](O)C[C@@H](/C=C/c2c(Cl)cc(Cl)cc2OCc2cccc(F)c2)O1`, for which the midpoint of inhibition in assay [1], the IC50, lay at 580 nM. The same compound returned a Relative potency in assay [2] of 3.4. On to `O=C1C[C@H](O)C[C@@H](/C=C/c2ccc(Cl)c(Cl)c2)O1`, for which the IC50 in assay [1] amounted to 35000 nM. With `O=C1C[C@H](O)C[C@@H](/C=C/c2c(Cl)cccc2Cl)O1`, the IC50 in assay [1] amounted to 7900 nM. Also, the Relative potency in assay [2] was 0.14. In the same order, the values of `O=C1C[C@H](O)C[C@@H](/C=C/c2c(Cl)cc(Cl)cc2OCc2cccc3ccccc23)O1` are 4400 nM and 0.4. The like results for `O=C1C[C@H](O)C[C@@H](/C=C/c2ccccc2)O1` were, in that order, 284000 nM and 0.004. In the same order, the values of `O=C1C[C@H](O)C[C@@H](/C=C/c2cccc(Cl)c2Cl)O1` are 64400 nM and 0.017. `O=C1C[C@H](O)C[C@@H](/C=C/c2c(Cl)cc(Cl)cc2Oc2ccccc2)O1` gave an IC50 in assay [1] of 1100 nM. The compound also came in with a Relative potency in assay [2] of 1.4. The like results for `CCCCCOc1cc(Cl)cc(Cl)c1/C=C/[C@@H]1C[C@@H](O)CC(=O)O1` were, in that order, 1000 nM and 2.4. In the same order, the values of `O=C1C[C@H](O)C[C@@H](/C=C/c2c(Cl)cc(Cl)cc2OCc2ccc[n+]([O-])c2)O1` are 122000 nM and 0.016.

For `O=C1C[C@H](O)C[C@@H](CCc2c(Cl)cc(Cl)cc2OCc2ccccc2)O1` (racemic) [listing 1 of 2 here], the Relative potency in assay [2] turned out to be 12. In assay [1], `O=C1C[C@H](O)C[C@@H](/C=C/c2c(Cl)cc(Cl)cc2OCCC23CC4CC(CC(C4)C2)C3)O1` yielded an IC50 of 3000 nM. Moreover, the Relative potency in assay [2] came to 0.7. Consider `O=C1C[C@H](O)C[C@@H](/C=C/c2c(Cl)cc(Cl)cc2OCCc2ccccc2)O1`, for which, in assay [1], the IC50 came out at 480 nM. The Relative potency in assay [2] amounted to 5. On to `O=C1C[C@H](O)C[C@@H](/C=C/c2c(Cl)cc(Cl)cc2OC/C=C/c2ccccc2)O1`, for which the midpoint of inhibition in assay [1], the IC50, lay at 1900 nM. The compound further came in with a Relative potency in assay [2] of 1.1. `O=C1C[C@H](O)C[C@@H](CCc2c(Cl)cc(Cl)cc2OCc2ccccc2)O1` (racemic) [listing 2 of 2 here] had an IC50 in assay [1] of 200 nM. `N#Cc1ccc(COc2cc(Cl)cc(Cl)c2/C=C/[C@@H]2C[C@@H](O)CC(=O)O2)cc1`: inhibition in assay [1] was half-maximal at 2000 nM (IC50). This compound also had a Relative potency in assay [2] of 1.25.

For `O=C1C[C@H](O)C[C@@H](CCc2c(Cl)cc(Cl)cc2OCc2ccccc2)O1` (stereo in doubt; 8a(-)) [listing 1 of 2 here], half-maximal inhibition in assay [1] (IC50) required 5200 nM. Take `O=C1C[C@H](O)CC(CCc2c(Cl)cc(Cl)cc2OCc2ccc(C(F)(F)F)cc2)O1` (some centres undefined): the IC50 in assay [1] was 13000 nM. Moreover, the Relative potency in assay [2] stood at 0.16. In assay [1], `O=C1C[C@H](O)C[C@@H](CCc2c(Cl)cc(Cl)cc2COc2ccccc2)O1` displayed a half-maximal inhibitory concentration (IC50) of 390 nM. The same compound displayed a Relative potency in assay [2] of 6. In the same order, the values of `O=C1C[C@H](O)C[C@@H](/C=C/c2c(Cl)cc(Cl)cc2OCc2ccco2)O1` are 600 nM and 3.

As for `O=C1C[C@H](O)C[C@@H](/C=C/c2c(Cl)cc(Cl)cc2OCCOc2ccc(Cl)cc2)O1`, in assay [1], it took 1000 nM to reach half-maximal inhibition (IC50). The Relative potency in assay [2] was determined as 3.3.

For the compound `O=C1C[C@H](O)C[C@@H](/C=C/c2c(Cl)cc(Cl)cc2OCCCc2ccccc2)O1`, in assay [1], the IC50 was 1450 nM. Further, the Relative potency in assay [2] came out at 1.6. `O=C1C[C@H](O)C[C@@H](CCc2c(Cl)cc(Cl)cc2OCc2ccc(F)cc2)O1` (stereo in doubt; 66) [listing 2 of 2 here] displayed an IC50 in assay [1] of 76 nM. Regarding `O=C1C[C@H](O)C[C@@H](/C=C/c2c(Cl)cc(Cl)cc2OCc2ccc(F)cc2F)O1`, it took 200 nM to reach half-maximal inhibition in assay [1] (IC50). The compound also returned a Relative potency in assay [2] of 7.5. In turn, `O=C1C[C@H](O)C[C@@H](CCc2c(Cl)cc(Cl)cc2OCc2ccccc2)O1` (stereo in doubt; 8a(-)) [listing 2 of 2 here] showed a Relative potency in assay [2] of 0.25.

In assay [2], `O=C1C[C@H](O)C[C@@H](CCc2c(Cl)cc(Cl)cc2OCc2ccccc2)O1` (stereo in doubt; 8a(+)) [listing 2 of 2 here] returned a Relative potency of 19.1. `CCCCCOc1c(Cl)cc(Cl)cc1/C=C/[C@@H]1C[C@@H](O)CC(=O)O1` showed an IC50 in assay [1] of 13000 nM. Compound `O=C1C[C@H](O)C[C@@H](/C=C/c2ccc(Cl)cc2Cl)O1` gave a Relative potency in assay [2] of 0.08. On the same count and under the same terms, under `O=C1C[C@H](O)C[C@@H](CCc2c(Cl)cc(Cl)cc2OCc2ccc(F)cc2)O1` (stereo in doubt; 66(+)) [listing 2 of 2 here] stands 58.
